Measurements: ChEMBL document CHEMBL4339195, “Di-aryl Sulfonamide Motif Adds π-Stacking Bulk in Negative Allosteric Modulators of the NMDA Receptor” (ACS Med Chem Lett, 2019)

Tests used:
Assay type in all cases: cell-based
[1] = system: Glutamate receptor 3 (Homo sapiens), P42263 [L513Y]; experiment: Negative allosteric modulation of human GluA3 L513Y mutant expressed in Xenopus laevis oocytes assessed as inhibition of glutamate-induced current response at 30 uM at -40 mV holding potential by two-electrode voltage clamp method relative to glutamate alone
Glutamate receptor 3 (Homo sapiens), P42263 [L513Y], sequence (P42263 whole entry L513Y): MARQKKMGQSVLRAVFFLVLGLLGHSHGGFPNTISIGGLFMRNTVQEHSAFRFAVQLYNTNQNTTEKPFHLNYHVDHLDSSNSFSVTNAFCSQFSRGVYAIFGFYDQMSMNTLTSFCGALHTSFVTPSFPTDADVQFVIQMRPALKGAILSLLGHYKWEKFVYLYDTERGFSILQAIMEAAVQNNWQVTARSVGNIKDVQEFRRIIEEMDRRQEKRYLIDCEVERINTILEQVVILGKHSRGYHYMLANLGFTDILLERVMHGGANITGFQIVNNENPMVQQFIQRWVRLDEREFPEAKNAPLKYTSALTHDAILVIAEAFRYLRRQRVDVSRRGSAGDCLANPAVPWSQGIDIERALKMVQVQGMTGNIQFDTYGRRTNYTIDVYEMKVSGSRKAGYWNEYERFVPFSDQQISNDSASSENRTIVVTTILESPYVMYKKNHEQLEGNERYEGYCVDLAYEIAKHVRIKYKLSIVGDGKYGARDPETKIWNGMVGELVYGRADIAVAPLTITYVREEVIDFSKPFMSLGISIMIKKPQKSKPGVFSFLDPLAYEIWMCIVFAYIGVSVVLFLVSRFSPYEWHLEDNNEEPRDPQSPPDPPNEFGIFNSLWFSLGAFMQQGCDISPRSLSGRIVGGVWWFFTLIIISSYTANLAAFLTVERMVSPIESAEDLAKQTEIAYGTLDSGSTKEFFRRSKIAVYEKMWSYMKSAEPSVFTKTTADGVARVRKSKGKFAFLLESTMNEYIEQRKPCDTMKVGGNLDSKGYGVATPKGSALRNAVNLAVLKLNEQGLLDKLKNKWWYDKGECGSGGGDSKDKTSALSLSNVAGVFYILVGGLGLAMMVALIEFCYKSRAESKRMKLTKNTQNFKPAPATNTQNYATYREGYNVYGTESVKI
Method in brief: (§1)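 Oocyte two-electrode voltage clamp at -40 mV holding. Test compound co-applied with agonist; response given as percent of the mean of control and recovery currents to agonist alone. Agonists: 100 µM glutamate (AMPA, kainate), 100 µM GABA (GABA receptors), 100 µM glycine (glycine receptor), 100 µM serotonin (5-HT3A), 9 µM ATP (P2X), 1 µM acetylcholine (nicotinic).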

[2] = biological target: P2X receptor (Homo sapiens) (UniProt P51575+Q99571+Q9UBL9+O15547+P56373+Q99572+Q93086); experiment: Negative allosteric modulation of human P2X expressed in Xenopus laevis oocytes assessed as inhibition of ATP-induced current response at 30 uM at -40 mV holding potential by two-electrode voltage clamp method relative to ATP alone; method in brief: as §1
[3] = biological target: Glutamate NMDA receptor; Grin1/Grin2b (Rattus norvegicus) (UniProt P35439+Q00960); experiment: Negative allosteric modulation of recombinant rat GluN1/GluN2B expressed in Xenopus laevis oocytes assessed as inhibition of glutamate/glycine-induced current response at 30 uM at -40 mV holding potential by two-electrode voltage clamp method relative to glutamate/glycine
Method in brief: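 Oocyte voltage clamp at -40 mV. Drug co-applied with 100 µM glutamate plus 30 µM glycine; response given as percent of the average of control and recovery currents to agonist alone.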

Homo sapiens = organism: Homo sapiens; experiment: Negative allosteric modulation of human GluA2 R607Q mutant expressed in Xenopus laevis oocytes assessed as inhibition of glutamate-induced current response at 30 uM at -40 mV holding potential by two-electrode voltage clamp method relative to glutamate alone; method in brief: as §1
Rattus norvegicus = organism: Rattus norvegicus; experiment: Negative allosteric modulation of rat GABAA alpha1beta2gamma2S expressed in Xenopus laevis oocytes assessed as inhibition of GABA-induced current response at 30 uM at -40 mV holding potential by two-electrode voltage clamp method relative to GABA alone; method in brief: as §1
[4] = biological target: Glutamate receptor ionotropic, kainate 2 (Rattus norvegicus) (UniProt P42260); experiment: Negative allosteric modulation of rat GluK2 expressed in Xenopus laevis oocytes assessed as inhibition of glutamate-induced current response at 30 uM at -40 mV holding potential in presence of concanavalin A by two-electrode voltage clamp method relative to glutamate alone; method in brief: as §1
Glutamate receptor ionotropic, kainate 2 (Rattus norvegicus), sequence (P42260 whole entry): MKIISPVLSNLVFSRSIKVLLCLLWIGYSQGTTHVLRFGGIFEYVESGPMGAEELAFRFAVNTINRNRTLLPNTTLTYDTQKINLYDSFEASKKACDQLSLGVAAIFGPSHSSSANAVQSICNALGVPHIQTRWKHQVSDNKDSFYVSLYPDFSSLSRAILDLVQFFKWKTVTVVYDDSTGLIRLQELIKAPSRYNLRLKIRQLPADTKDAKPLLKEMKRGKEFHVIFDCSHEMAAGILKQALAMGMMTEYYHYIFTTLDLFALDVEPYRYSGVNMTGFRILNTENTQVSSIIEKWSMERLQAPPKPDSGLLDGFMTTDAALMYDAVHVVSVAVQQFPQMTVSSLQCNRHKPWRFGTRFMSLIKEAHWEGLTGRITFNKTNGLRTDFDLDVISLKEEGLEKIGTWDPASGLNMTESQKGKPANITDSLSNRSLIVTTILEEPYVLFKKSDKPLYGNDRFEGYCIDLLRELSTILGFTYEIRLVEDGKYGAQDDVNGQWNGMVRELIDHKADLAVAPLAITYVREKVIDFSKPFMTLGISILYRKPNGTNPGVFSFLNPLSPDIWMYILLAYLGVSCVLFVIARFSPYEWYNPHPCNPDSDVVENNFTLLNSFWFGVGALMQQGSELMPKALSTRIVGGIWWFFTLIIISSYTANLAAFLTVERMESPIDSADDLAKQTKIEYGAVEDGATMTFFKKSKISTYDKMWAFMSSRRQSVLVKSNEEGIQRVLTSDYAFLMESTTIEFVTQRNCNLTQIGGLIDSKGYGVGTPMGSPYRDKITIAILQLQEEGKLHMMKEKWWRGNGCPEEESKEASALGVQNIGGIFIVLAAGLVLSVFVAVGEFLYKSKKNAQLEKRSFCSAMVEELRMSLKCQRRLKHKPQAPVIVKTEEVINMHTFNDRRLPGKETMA

[5] = biological target: Ionotropic glutamate receptor NMDA 1/2D (Rattus norvegicus, UniProt P35439+Q62645); experiment: Negative allosteric modulation of recombinant rat GluN1/GluN2D expressed in Xenopus laevis oocytes assessed as inhibition of glutamate/glycine-induced current response at -40 mV holding potential by two-electrode voltage clamp method
Method in brief: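 Oocytes recorded while the drug is co-applied with a maximally effective 100 µM glutamate plus 30 µM glycine. Response is expressed as percent of the glutamate/glycine control. IC50 comes from a Hill fit to the average composite concentration-response curve. 8-16 oocytes from 2-3 frogs per compound and receptor.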

[6] = system: Glutamate receptor 4 (Homo sapiens), P48058 [L505Y]; experiment: Negative allosteric modulation of human GluA4 L505Y mutant expressed in Xenopus laevis oocytes assessed as inhibition of glutamate-induced current response at 30 uM at -40 mV holding potential by two-electrode voltage clamp method relative to glutamate alone; method in brief: as §1
Glutamate receptor 4 (Homo sapiens), P48058 [L505Y], sequence (P48058 whole entry L505Y): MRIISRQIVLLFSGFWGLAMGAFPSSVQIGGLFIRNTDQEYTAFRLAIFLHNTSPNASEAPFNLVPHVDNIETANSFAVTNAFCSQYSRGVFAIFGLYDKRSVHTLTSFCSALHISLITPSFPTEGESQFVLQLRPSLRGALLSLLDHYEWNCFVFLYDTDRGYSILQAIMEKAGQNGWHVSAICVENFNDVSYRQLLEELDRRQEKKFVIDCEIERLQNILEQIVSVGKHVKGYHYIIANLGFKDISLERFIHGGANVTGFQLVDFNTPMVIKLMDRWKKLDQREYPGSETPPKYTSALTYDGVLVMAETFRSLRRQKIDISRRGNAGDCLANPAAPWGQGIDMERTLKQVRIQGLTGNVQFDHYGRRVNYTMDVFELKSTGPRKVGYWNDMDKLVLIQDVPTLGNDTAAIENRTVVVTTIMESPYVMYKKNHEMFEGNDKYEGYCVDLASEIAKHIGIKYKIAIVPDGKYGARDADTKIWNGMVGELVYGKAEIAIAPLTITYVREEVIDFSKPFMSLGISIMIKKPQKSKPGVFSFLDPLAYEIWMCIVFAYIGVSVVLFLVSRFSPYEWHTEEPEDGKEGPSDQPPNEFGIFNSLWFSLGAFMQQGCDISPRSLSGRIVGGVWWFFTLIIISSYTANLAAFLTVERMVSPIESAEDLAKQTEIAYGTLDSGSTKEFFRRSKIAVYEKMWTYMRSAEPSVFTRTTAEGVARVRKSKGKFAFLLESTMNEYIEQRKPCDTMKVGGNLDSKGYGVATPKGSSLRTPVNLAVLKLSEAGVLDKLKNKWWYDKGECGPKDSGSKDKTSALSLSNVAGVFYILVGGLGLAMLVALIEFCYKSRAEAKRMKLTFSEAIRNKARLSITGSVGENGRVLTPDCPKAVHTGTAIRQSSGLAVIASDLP

[7] = biological target: Ionotropic glutamate receptor NMDA 1/2D (Rattus norvegicus) (UniProt P35439+Q62645); experiment: Negative allosteric modulation of recombinant rat GluN1/GluN2D expressed in Xenopus laevis oocytes assessed as inhibition of glutamate/glycine-induced current response at saturated concentration at -40 mV holding potential by two-electrode voltage clamp method relative to glutamate/glycine
Method in brief: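 Hill fit of the composite concentration-response curve in oocytes, with agonist 100 µM glutamate plus 30 µM glycine. Residual response in saturating compound is either fixed at 0 or fitted. 8-16 oocytes from 2-3 frogs.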

## CCN(CC)C(=O)Oc1ccc(C(=O)Nc2cccc(CCNS(=O)(=O)c3ccccc3)c2)cc1
[1]
  inhibition: 86%
[2]
  inhibition: 80%
[3]
  inhibition: 24%
Homo sapiens
  inhibition: 95%
Rattus norvegicus
  inhibition: 90%
[4]
  inhibition: 92%
[5]
  IC50: 1700 nM
[6]
  inhibition: 86%
[7]
  inhibition: 0%
